High-throughput results as filed in PubChem.
S1P3 ag – agonists of human S1P3 receptor | AID 373 | S1P3 NFAT-BLA reporter cells, agonism, FRET ratio; relative to 1 µM S1P, basal subtracted | hit rate 0.1% among 60,000 | activation, % at 4.5 µM;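 active = activation above the screen-wide mean plus 3 SD, cut at about 4.5% in these data, passing the limit was not always enough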
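Assay system: stable CHO line with human S1P3, Gα16, NFAT-BLA reporter; Detection: FRET β-lactamase substrate fluorescence, excitation 405 nm, 460/535 nm emission ratio, background-subtracted; Read-out: percent activation versus median 1 µM S1P response, basal-subtracted, per plate; Incubation: cells plated overnight, compound 4 h 37 °C, substrate 2 h RT.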
HTR1E agonist – agonists of human 5-HT1E serotonin receptor | P28566 | CHO 5-HT1E Ga15 NFAT-bla reporter, FRET; 0% DMSO wells, 100% control agonist wells | activation, % at 6 µM | hit rate 0.69% among 65,000;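 active = activation above a set limit, the screen-wide mean activation plus 3 SD, cut at about 8.5% in these data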;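 note: 100% = positive control agonist at 1 µM giving full maximal response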
5HT1E antag – 5-HT1E (human) receptor antagonism; P28566; CHO 5-HT1E Ga15 NFAT-bla reporter, FRET, antagonist; inhibition, % at 6 µM; hit rate 0.99% among 65,000;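 active = inhibition above a set limit, the mean inhibition across every tested compound plus 3 SD, cut at about 29% in these data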;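 note: signal is the 460 over 535 nm emission ratio of beta-lactamase substrate; 0% = agonist plus DMSO wells and 100% = wells without agonist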
5-HT1A blocker – blocks the human serotonin 5-HT1a receptor; P08908; CHO 5-HT1a Ga15 NFAT-bla reporter, antagonist mode; AID 612; hit rate 0.68% among 62,000; inhibition, % at 10 µM;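 active = inhibition above the mean of all tested compounds plus 3 SD, cut at about 43% in these data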;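 note: receptor stimulated by 5-CT agonist at 100 nM near EC80; beta-lactamase reporter measured by ratiometric fluorescence of a cleavable substrate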
Target sequence (P08908 whole entry, looked up): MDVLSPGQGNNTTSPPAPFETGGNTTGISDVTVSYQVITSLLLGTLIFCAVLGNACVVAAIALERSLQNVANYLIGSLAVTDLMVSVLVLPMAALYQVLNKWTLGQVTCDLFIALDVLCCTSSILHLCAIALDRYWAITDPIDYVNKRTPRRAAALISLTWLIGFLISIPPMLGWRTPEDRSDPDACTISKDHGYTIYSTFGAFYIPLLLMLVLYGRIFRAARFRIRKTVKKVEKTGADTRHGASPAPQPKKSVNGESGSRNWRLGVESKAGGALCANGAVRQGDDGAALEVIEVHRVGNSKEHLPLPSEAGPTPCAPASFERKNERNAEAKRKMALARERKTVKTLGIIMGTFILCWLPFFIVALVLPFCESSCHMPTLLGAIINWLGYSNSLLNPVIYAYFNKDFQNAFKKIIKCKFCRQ
S1P1 ag-PAM – S1P1 (human) agonism or agonism potentiation; P21453; S1P1 CRE-bla cells, forskolin, beta-lactamase FRET, potentiator mode; S1P1 agonist co-added at EC20, 2 nM; 100% = saturating reference agonist, 0% = basal; activation, % at 9.5 µM; hit rate 0.57% among 56,000; AID 449;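 active = activation above a cutoff set at the mean activation of all tested compounds plus 3 SD, cut at about 54% in these data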;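 note: forskolin at 4 µM as EC80 and the EC20 agonist is SEW2871; 100% = SEW2871 at its EC100 plus forskolin at EC80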
HTR1A agonist – activates the human 5-HT1a serotonin receptor; P08908; CHO 5-HT1a Ga15 NFAT-bla reporter, FRET ratio; 0% basal, 100% maximal reference agonist; activation, % at 10 µM; hit rate 0.56% among 65,000; AID 567;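 active = activation above the screen-wide mean activation plus 3 SD, cut at about 19% in these data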;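 note: 0% = DMSO wells and 100% = 5-CT at EC100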
Numbers without * were called inactive; . = not tested or not shown. Compounds with a hit are over-represented: about 3% of the library has one in this group of screens.

SMILES	S1P3 ag	HTR1E agonist	5HT1E antag	5-HT1A blocker	S1P1 ag-PAM	HTR1A agonist
O=C(CN1C(=O)CC(c2ccccc2)=Nc2ccccc21)NCc1ccco1	-1	-1	31*	24	14	-2
Cc1c(C(=O)NCc2cccnc2)oc2ccccc12	-1	0	33*	-10	-3	-1
COc1cccc(-c2nn(C)c3sc(C(=O)Nc4ccc5c(c4)OCCO5)cc23)c1	1	1	-13	-4	22	-1
O=C1c2ccccc2C(Nc2ccc(S(=O)(=O)N3CCCCCC3)cc2)N1Cc1ccco1 (stereo not given)	-1	0	5	13	23	44*
Cc1oc(-c2ccc(Cl)cc2)nc1CN1CCCC(C(=O)NCc2cccnc2)C1 (stereo not given)	-1	12*	12	4	26	-1
O=C(NCc1ccccc1)C1CCCN(C(=O)Nc2ccccc2)C1 (stereo not given)	0	0	12	5	3	-1
CC(=O)NC1C(=O)N(CCc2ccccc2)c2ccccc21 (stereo not given)	-1	14*	0	17	-13	0
CCOC(=O)CC(=O)CSc1ccc2nnc(-c3cccc(F)c3)n2n1	0	0	-1	2	2	-2
CCOC(=O)N1CCN(C2=Nc3cccc4cccc2c34)CC1	0	1	3	-23	1	71*
CCOC(=O)N1CCC(N2Cc3cccc(C(=O)N4CC(C)CC(C)C4)c3C2=O)CC1 (stereo not given)	0	0	-3	3	15	0
CC1CCOC2(O1)C(=O)N(CN1CCN(c3ccccc3F)CC1)c1ccccc12 (stereo not given)	0	14*	-8	-6	-3	2
Cc1cccc(OCC(O)Cn2c(=N)n(CCN3CCCCC3)c3ccccc32)c1 (stereo not given)	-2	0	6	68*	-7	7
COCCNC(=O)c1cn(C)c(=O)c2cc(OC)c(OC)cc12	.	-1	5	11	.	0
CCc1ccccc1NC(=O)COC(=O)C1CC(=O)N(c2ccc(F)cc2)C1 (stereo not given)	-1	0	0	1	3	-2
COc1cccc(C(=O)Nc2ccc3nc(N4CCN(c5ncccn5)CC4)cc(C)c3c2)c1OC	.	1	30*	24	.	4
COc1ccc(/C=N/n2cncn2)cc1CSc1ccccn1	-5	16*	-8	.	-15	0
CC(=O)N1CCCc2cc(S(=O)(=O)N(CC(C)C)CC(C)C)ccc21	0	0	-1	8	4	0
CCCOC(=O)c1ccc(OCC(O)Cn2c(C)nc3ccccc32)cc1 (stereo not given)	-1	2	-1	1	95*	2
COC(=O)c1ccc(NC(=O)CCc2c(C)nc3ncnn3c2C)cc1	0	-1	9	1	5	-2
COc1ccc(CCN2C(=O)c3[nH]nc(-c4ccccc4O)c3C2c2ccccc2)cc1OC (stereo not given)	-1	1	6	35	-2	1
CNc1oc(-c2ccc(OCc3ccccc3)cc2)nc1C#N	0	0	-2	-24	73*	-1
CCN1C(=O)c2ccccc2S(=O)c2ccc(C(=O)NC3CC3)cc21 (stereo not given)	0	1	-2	-1	-23	-1
O=C(NCc1ccc2c(c1)OCO2)c1ccc(-n2cnnn2)cc1	0	-2	14	9	-4	0
O=C(CCC(=O)Nc1ccc(Oc2ccccc2)cc1)NCCO	0	1	-17	-2	-34	-1
COC(=O)c1cc(Br)c(=O)n(CCN2CCCCC2)c1	-1	1	4	17	5	2
SMILES	S1P3 ag	HTR1E agonist	5HT1E antag	5-HT1A blocker	S1P1 ag-PAM	HTR1A agonist
Cc1ccc(S(=O)(=O)Nc2nsc(N)n2)cc1	1	0	-13	-17	2	-2
CCOC(=O)c1ccccc1NC(=O)c1cc(S(=O)(=O)N2CCOCC2)ccc1F	-1	0	29*	12	4	2
CCCOC(=O)c1ccc(Nc2cc(C)nc3ncnn23)cc1	0	0	-17	-22	-8	105*
COc1cc(C)c(N)cc1C(C)C	0	23*	-5	-5	-9	1
CCOc1cc(CN2CCN(c3cccc(C(F)(F)F)c3)CC2)ccc1O	0	8	9	33	.	20*
CC(=O)OCC(=O)c1ccc2ccn(C(C)=O)c2c1	0	0	-5	2	9	-2
CCn1c(=O)n(CC)c2cc(S(N)(=O)=O)c(C)cc21	0	-1	3	0	-27	1
COc1ccc2c(-c3ccccc3)cc3nnnn3c2c1	0	0	30*	-3	-39	-1
COc1ccc(C2=Nn3c(nnc3-c3ccccc3)SC2)cc1OC	4	1	49*	.	-53	3
O=C(NC12CCC(O)C(SC1)/C2=N/O)c1ccccc1 (stereo not given)	-1	1	-9	10	-2	-1
CC(=O)/C(C(=N)N1CCN(Cc2ccccc2)CC1)=C(\C)O	-1	0	4	-2	.	1
COc1ccc(OC)c(CNc2nc3ccccc3n2CCN2CCCCC2)c1	-2	0	-1	29	3	-1
CCOC(=O)c1[nH]c(C)c(C(=O)Nc2ccccc2C)c1C	-1	0	23	17	28	1
CC1=CC(C)(C)N2C(=O)C3(N=C(N)NC(Nc4ccccc4)=N3)c3cc(C)cc1c32 (stereo not given)	0	5	4	8	.	0
COc1cccc(N2CCN(c3ncnc4c3[nH]c3ccc(F)cc34)CC2C)c1 (stereo not given)	-8	-2	104*	.	115*	-2
COCCN1Cc2cccc(C(=O)NCc3ccc4c(c3)OCO4)c2C1=O	-1	0	15	1	12	238*
COc1cccc(N2CC(O)=C(c3nc4ccccc4c(=O)[nH]3)C2=N)c1	.	-1	34*	16	.	-1
CN(C)CCOC(=O)Cc1ccc(Cl)cc1	-6	-1	3	.	6	2
O=C(c1ccc(Br)cc1)C1CCc2occc2C1=O (stereo not given)	0	-1	7	4	10	-1
COc1ccc(N2CCN(c3nc(NCCc4ccc(OC)c(OC)c4)nc(OC)n3)CC2)cc1	-2	0	21	46*	-23	5
COc1ccccc1NC(=O)C1=C(C)NC2=C(C(=O)CCC2)C1c1ccc2c(c1)OCO2 (stereo not given)	0	0	-3	5	17	1
